Measured values collected from several papers.
Lines come from different studies, so protocols differ.
mraY: mraY (Staphylococcus aureus, UniProt Q2FZ93)
HTR2C: 5-hydroxytryptamine receptor 2C (HTR2C, Homo sapiens, UniProt P28335)

SMILES | target | assay | conditions | inhibition [%]
Cc1cc(F)cc2c(CCC(=O)N[C@@H]3C(=O)NC[C@H]3O)c(-c3ccc(F)cc3)[nH]c12 | Substance-P receptor (TACR1, Homo sapiens, UniProt P25103) | cell-free assay | 10 µM | 25
CCCCCCC#Cc1cncc(-c2nnc(SCc3cc([N+](=O)[O-])cc([N+](=O)[O-])c3)n2CCO)c1 | mraY | cell-free assay, inhibitor | 250 µM | 55
COc1cc2c3c(c1OC)-c1c(OC)ccc(N4CCOCC4)c1CC3N(C)CC2 (stereo not drawn) | HTR2C | ligand displacement, radioligand | 10 µM | 50
CCCCCCC#Cc1cncc(-c2nnc(SCc3cc(=O)[nH]c4ccccc34)n2C)c1 | mraY | cell-free assay, inhibitor | 250 µM | 30
NC/C(=C\F)COc1cccc(Cn2c(=S)[nH]c(=O)c3[nH]cnc32)c1 | B2 bradykinin receptor (BDKRB2, Homo sapiens, UniProt P30411) | ligand displacement, radioligand | 10 µM | < 50
COc1cc2c3c(c1OC)-c1c(OC)ccc(NC(C)=O)c1CC3N(C)CC2 (stereo not drawn) | HTR2C | ligand displacement, radioligand | 10 µM | 3
C#Cc1cc(-c2cc(Nc3nc(N[C@@H](C)c4ccc(F)cn4)ncc3Cl)n[nH]2)ccc1C=O | Serine/threonine-protein kinase SIK1 (SIK1, Homo sapiens, UniProt P57059) | enzyme activity, inhibitor | 0.2 µM | 82.4
COc1cc2c3c(c1OC)-c1c(OC)ccc(-c4ccc(C#N)cc4)c1CC3N(C)CC2 (stereo not drawn) | 5-hydroxytryptamine receptor 2B (HTR2B, Homo sapiens, UniProt P41595) | ligand displacement, radioligand | 10 µM | 65
CCCCCCC#Cc1cncc(-c2nnc(SC[C@H]3O[C@@H](n4ccc(=O)[nH]c4=O)[C@H](O)[C@@H]3O)n2C)c1 | mraY | cell-free assay, inhibitor | 250 µM | 0
CCN1/C(=C/C(C)=O)Sc2ccc(F)cc21 | Gastrin/cholecystokinin type B receptor (CCKBR, Homo sapiens, UniProt P32239) | ligand displacement, radioligand | 10 µM | 1.43
CC[N+]1(C)CCc2cc(OC)c(OC)c3c2C1Cc1cccc(OC)c1-3 (stereo not drawn) | HTR2C | ligand displacement, radioligand | 10 µM | -19
CCCCCCC#Cc1cncc(-c2nnc(SC[C@H]3O[C@@H](n4ccc(=O)[nH]c4=O)[C@H](O)[C@@H]3O)n2CCCN)c1 | mraY | cell-free assay, inhibitor | 250 µM | 44
